# PAX8 reporter: PAX8 transcriptional activity inhibition | AID 652154 | RMG-I TPO-luciferase reporter, SteadyGlo, 24 h | 360,000 tested, 1.2% active | inhibition, % at 12.6 µM;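 active = mean replicate inhibition at least 60% with every replicate also reaching 60%; inconclusive = only one of the two criteria is met; inactive = mean below 60% and not all replicates reaching 60%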;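 note: luciferase light reporting Pax8 driven TPO promoter activity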
# INS-1E GSIS act: primary screen for activators of insulin secretion dependent on glucose, INS-1E cells, GLuc reporter luminescence; INS-1E GLuc reporter insulin secretion, 2-3 h; activation, % at 16.6 µM; 370,000 tested, 0.61% active; AID 743287;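 active = lowest replicate activation of at least 40%, so every replicate reaches that level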
# Env fusion inh: HIV envelope-mediated fusion inhibition. HeLa-JRFL Env/CEM21 cell fusion, luciferase. inhibition, % at 12.3 µM. 360,000 tested, 1.1% active;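 active = mean replicate inhibition score of at least 50 and every replicate individually at or above 50; inconclusive = only one of the two criteria met; inactive = mean below 50 and not all replicates reaching 50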
# Cneo AK release: causes C. neoformans cell lysis; adenylate kinase release luminescence, 4 h; normalised: neutral wells 0, clomiphene wells 100; lysis activity, % at 15 µM; 360,000 tested, 0.2% active;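 active = mean lysis activity across replicates of at least 80%, whatever share of replicates individually reach that level; inactive = mean lysis activity below 80%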
#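 Assay system: C. neoformans cells. Amount: yeast cell density of 5 × 10^6 cells/mL. Technique: AK luminescence. Buffer or medium: YPD. Times: static 4 h at 37 °C with compound, 1 h detection. Dosing: single-point compound dose. Read-out: lysis from increased AK signal.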
# CDK5 inh: blocks human CDK5/p35 kinase activity. Q00535+Q15078. Recombinant CDK5/p35, ADP-Glo luminescence, 60 min. inhibition, % at 10 µM. 330,000 tested, 0.01% active;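 active = highest replicate inhibition of at least 50% and at least 75% of replicates reaching 50%; inconclusive = only one of the two criteria met; inactive = both criteria failed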
# dFosB act-1: mouse delta FosB homodimer activation | AID 493131 | 340,000 tested, 0.99% active | purified delta FosB, TAMRA-CDK5 oligo fluorescence polarization; percent of positive-control signal above neutral wells | activation, % at 25 µM;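 active = mean activation above about 17%, with every replicate also reaching it, limit read from the data, passing the limit was not always enough; inconclusive = only one of the two conditions met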
# Target sequence (P13346 whole entry, looked up): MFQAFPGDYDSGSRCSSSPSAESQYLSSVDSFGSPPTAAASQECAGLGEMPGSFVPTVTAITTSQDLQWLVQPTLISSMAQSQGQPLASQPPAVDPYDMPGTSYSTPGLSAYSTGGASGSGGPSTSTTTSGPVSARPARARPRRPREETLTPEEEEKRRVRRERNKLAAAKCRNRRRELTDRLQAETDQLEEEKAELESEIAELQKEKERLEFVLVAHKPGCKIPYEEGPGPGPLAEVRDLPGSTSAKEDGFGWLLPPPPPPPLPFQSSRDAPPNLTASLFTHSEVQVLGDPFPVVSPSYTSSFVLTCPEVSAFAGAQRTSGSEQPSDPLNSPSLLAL
# dFosB act-2: delta FosB (mouse) homodimer activation. shares compounds with dFosB act-1. purified delta FosB, TAMRA-CDK5 oligo fluorescence polarization; normalised: neutral wells 0, positive control 100. activation, % at 24.9 µM. 2,400 tested, under 10 active;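 active = highest replicate activation at or above 34% and every replicate reaching that threshold; inconclusive = meets only one of the two criteria; inactive = meets neither criterion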;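 note: higher polarization means more probe DNA bound by delta FosB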
# Numbers stand for hits; – = inactive; ? = inconclusive; · = not tested or not shown. Sampled rows, rich in hits. Any-hit rate of the full collection: about 2.9%.
SMILES,PAX8 reporter,INS-1E GSIS act,Env fusion inh,Cneo AK release,CDK5 inh,dFosB act-1,dFosB act-2
O=C(Nc1ccccc1)N1CC(=O)N2[C@H](CO)[C@H](c3ccc(-c4ccc(F)cc4)cc3)[C@H]2C1,·,–,·,·,·,·,·
Cc1c(CCOC(=O)CC23CC4CC(CC(C4)C2)C3)sc[n+]1CC(=O)c1ccccc1,–,–,?,·,–,–,·
CO[C@@H]1CN(C)C(=O)c2ccc(NC(=O)Nc3ccccc3F)cc2OC[C@H](C)N(C)C[C@@H]1C,·,–,·,–,·,·,·
CNc1nc(Nc2ccc(C(C)=O)cc2)nc(OC(C(F)(F)F)C(F)(F)F)n1,·,·,·,–,–,44,–
CCOc1cc(/C=N\NC(=O)Cc2ccccc2)ccc1OCC(=O)Nc1ccc(C)c(C)c1,·,·,·,–,–,24,–
Cc1ccc2[nH]c3c(N4CCN(Cc5ccc6c(c5)OCO6)CC4)ncnc3c2c1,–,–,–,·,·,·,·
C[C@@H]1CCCCO[C@@H](CN(C)CC2CCCCC2)[C@H](C)CN([C@@H](C)CO)C(=O)c2cc(NS(C)(=O)=O)ccc2O1,–,–,–,–,·,·,·
CCCC#Cc1cnc2c(c1)C(=O)N([C@@H](C)CO)C[C@@H](C)[C@H](CN(C)C(=O)NC1CCCC1)O2,–,–,–,–,·,·,·
CC(=O)Nc1ccc(NC(=O)c2cc(-c3ccc(F)cc3C)n[nH]2)cc1,–,–,·,–,·,·,·
Cc1ccc(CNC(=O)CSc2nnc3c(n2)[nH]c2ccccc23)cc1,–,–,–,–,–,28,–
CN1c2ccc(-c3cccc(F)c3)cc2[C@@H]2[C@@H](CCN2C(=O)Cc2ccccc2)[C@@H]1CO,75,–,·,–,·,·,·
COC(=O)c1cccc(NC(=O)NC(=O)c2ccc(Cl)cc2)c1,–,–,–,–,–,41.1,–
CC(=O)Nc1ccc2c(c1)C(=O)N(C)[C@H]1CC[C@H](CC(=O)N3CCc4ccccc4C3)O[C@@H]1CO2,–,–,–,–,·,·,·
Cc1cc(C)c(NC(=O)CS(=O)CC(=O)Nc2ccc(F)cc2F)c(C)c1 (stereo not given),–,–,–,–,–,22.6,–
COc1ccc(-c2ccc(SCC(=O)NCc3ccco3)nn2)cc1OC,·,62.4,–,·,–,–,·
OC[C@@H]1[C@@H](c2ccc(-c3cccnc3)cc2)[C@@H]2CN(CC3CC3)CCCCN12,–,–,·,–,·,·,·
CCOC(=O)Nc1ccc2c(c1)N(C(=O)CN)c1ccccc1CC2,–,–,–,–,–,30,–
COc1ccc2nc(NC(=O)c3ccccc3C(=O)O)sc2c1,–,–,–,–,–,–,·
COc1cc(OC)cc(C(=O)OC/C(O)=C(\C#N)c2nc3ccccc3[nH]2)c1,–,–,–,–,–,40,–
Cc1ccc(-n2c(-c3ccc(Cl)cc3)c[n+]3c2CCC3)cc1,–,–,–,·,–,–,·
CCOc1ccc(NC(=O)CC2C(=O)N(c3ccc(OC)c(Cl)c3)C(=S)N2C2CC2)cc1 (stereo not given),–,–,–,–,–,28.4,–
Cc1noc(C)c1NC(=O)Nc1cccc2c1O[C@H](CN(C)C)[C@H](C)CN([C@@H](C)CO)C2=O,–,–,·,–,·,·,·
CC(C)CN(C(=O)CSc1nnnn1-c1ccccc1)c1c(N)n(CC(C)C)c(=O)[nH]c1=O,–,–,–,·,–,38,–
CN1CCN(c2ccc(Nc3ccnc4cc(Cl)ccc34)cc2)CC1,–,–,–,–,–,57,·
COc1ccc2sc(N(CCCN(C)C)C(=O)c3ccc(S(=O)(=O)N4CCc5ccccc5C4)cc3)nc2c1,·,–,102,–,–,33,–
SMILES,PAX8 reporter,INS-1E GSIS act,Env fusion inh,Cneo AK release,CDK5 inh,dFosB act-1,dFosB act-2
C=CCOc1ccc(CN(C)CC(O)COc2cccc3ccccc23)cc1 (stereo not given),–,–,–,–,–,19,–
COCC#Cc1cnc2c(c1)C(=O)N([C@@H](C)CO)C[C@@H](C)[C@H](CN(C)C(=O)C1CC1)O2,·,–,–,–,·,·,·
CCCN1C[C@@H](C)[C@@H](OC)CN(C)C(=O)c2cc(NC(=O)c3cccc(OC)c3)ccc2OC[C@H]1C,·,–,·,·,·,·,·
Cc1cccc(CSc2nc3ccncc3n2CC(=O)Nc2cc(C)cc(C)c2)c1,–,–,–,–,–,33,–
C[C@@H]1CN([C@H](C)CO)C(=O)c2cc(NC(=O)Nc3ccc(C(F)(F)F)cc3)ccc2O[C@@H]1CN(C)C(=O)Nc1ccc(C(F)(F)F)cc1,–,–,–,–,·,·,·
Cc1ccc(S(=O)(=O)N2CC3(O)CN(C(=O)OC(C)C)N(C(=O)OC(C)C)CC3(OC(=O)Nc3cccs3)C2)cc1 (stereo not given),–,–,–,–,·,·,·
C[C@H](CO)N1C[C@H](C)[C@H](CN(C)Cc2ccncc2)Oc2ccc(NS(C)(=O)=O)cc2C1=O,–,–,–,–,·,·,·
COCCSc1nnc(NC(=O)c2ccc(OC)c([N+](=O)[O-])c2)s1,–,–,–,·,–,26.3,–
CNC[C@@H]1Oc2cc(-c3ccc(C(=O)N(C)C)cc3)ccc2S(=O)(=O)N([C@H](C)CO)C[C@H]1C,·,–,–,–,·,·,·
CCOC(=O)c1ccc(NC(=O)c2nc[nH]c2C(=O)NCCCNC(=O)c2[nH]cnc2C(=O)Nc2ccc(C(=O)OCC)cc2)cc1,–,–,–,–,–,–,·
COC(=O)c1ccc(NC(=O)c2c(C(=O)Nc3ccccc3)sc3nc(C)cc(=O)n23)cc1,–,·,–,·,–,92,–
Cn1c(SCC(=O)Nc2ccc(F)cc2)nc2c([nH]c3ccccc32)c1=O,–,–,–,–,–,21,–
CN1CCc2cc3c(c4c2[C@H]1[C@H](O)c1ccccc1-4)OCO3,–,·,–,–,–,31.6,–
CC(CCc1ccco1)NC(=O)CCc1nnc2ccc(NCc3ccccc3Cl)nn12 (stereo not given),–,–,77,–,·,22,–
COc1ccc(CN2CCC(C)(Oc3ccc4c(c3)OCO4)C2)c2ccccc12 (stereo not given),–,–,70.4,–,·,·,·
O=C(N/N=C/c1ccncc1)c1cccc(NC(=O)c2ccc(Cl)cc2)c1,–,–,–,·,–,41,–
Cc1cccc(NC(=O)Nc2ccc(C)cc2Br)c1,–,–,–,–,–,20.4,–
COc1ccc(C(=O)Nc2nnc(SCC(=O)NCc3ccco3)s2)cc1OC,–,–,–,–,–,26.4,–
COc1ccc(/C=N/NC(=O)c2cccc([N+](=O)[O-])c2)cc1O,–,–,–,·,–,–,·
C[C@@H]1CN([C@@H](C)CO)C(=O)c2cc(NC(=O)Nc3ccc4c(c3)OCO4)ccc2O[C@@H](C)CCCCO[C@@H]1CN(C)S(=O)(=O)c1ccc(Cl)cc1,–,–,–,–,·,·,·
CCOC(=O)c1c(NC(=O)Cn2nc(C(F)F)cc2C(F)F)sc(C)c1C,·,–,·,–,–,–,·
CCOC(=O)c1cc2sccc2n1CC(=O)N1c2ccccc2CC1C (stereo not given),·,472,–,·,–,–,·
Clc1cc(Cl)cc(Nc2ncnc(-n3cccc3)n2)c1,–,–,–,–,–,30,–
COc1ccccc1C(=O)Nc1ccc2c(c1)OC[C@@H](C)N(CC1CC1)C[C@H](C)[C@@H](OC)CN(C)C2=O,·,–,·,·,·,·,·
CCOc1cc(/C=N/O)cc(Br)c1OCc1ccc(Cl)cc1,–,·,–,–,–,31.8,–

# Source: PubChem BioAssay (Broad Institute)
